Screening results as filed in PubChem BioAssay.
A selection: hits, their analogues and other compounds. The true share with any hit is near 3.5%.
MrgX1 PAM: allosterically activates human MrgX1 receptor signaling | Q96LB2 | MrgX1-HEK293, Fluo-4 calcium flux, FDSS; hits give high values | B-score at 10 µM | 310,000 tested, 0.63% active;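 active = plate-corrected calcium response at least 3 library SD above typical, normal starting fluorescence, not activating the receptor alone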;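 also: compound read alongside a low EC10 to EC30 dose of BAM8-22 agonist; peak minus trough fluorescence over baseline measured at the second addition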
Target sequence (Q96LB2 whole entry, looked up): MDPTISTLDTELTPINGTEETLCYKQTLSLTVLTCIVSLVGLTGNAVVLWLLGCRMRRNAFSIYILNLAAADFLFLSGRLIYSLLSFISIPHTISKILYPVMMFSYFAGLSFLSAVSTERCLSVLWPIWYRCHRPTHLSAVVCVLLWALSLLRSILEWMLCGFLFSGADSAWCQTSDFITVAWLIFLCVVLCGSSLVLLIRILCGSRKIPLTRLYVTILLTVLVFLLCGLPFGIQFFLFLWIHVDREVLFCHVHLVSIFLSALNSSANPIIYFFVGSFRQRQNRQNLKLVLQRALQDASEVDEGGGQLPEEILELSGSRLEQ
RGS4 act: potentiators or activators of RGS4; B-score at 10 µM; HEK293 M3R/inducible RGS4, carbachol calcium flux Fluo4; hits give low values; 310,000 tested, 0.92% active;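 active = B-score of the integrated calcium signal more than 4 SD below the library mean, with starting fluorescence not abnormally high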;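 also: negative B-score means reduced calcium response which marks RGS4 activation or potentiation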
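Test system: HEK293 cells with stable M3R and inducible RGS4; also added: carbachol at ECmax as muscarinic agonist stimulus; schedule: dye loading 30 min 37 °C, buffer rest 30 min RT; technique: kinetic calcium fluorescence imaging with Fluo4-AM dye, 2 µM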
MrgX1 antag: blocks BAM8-22 activation of human MrgX1 receptor; MRGX1-HEK293 calcium flux, Fluo-4, BAM8-22 antagonism; hits give low values; B-score at 10 µM; 310,000 tested, 1.3% active;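 active = calcium-response B-score plate-corrected more than 3 library SD below zero, starting fluorescence within 5 deviations, no agonist response on first addition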;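 also: peak minus trough fluorescence over baseline after final BAM8-22 challenge near maximal dose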
RGS4 inh: human RGS4 inhibition | P49798 | HEK293 M3R/RGS4 inducible, Fluo-4 calcium flux; hits give high values; triggered by carbachol at its EC20 | B-score at 10 µM | 310,000 tested, 0.45% active | AID 463165;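 active = B-score, a plate-corrected calcium signal, over three deviations above library mean, with baseline fluorescence within five deviations of library mean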;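 also: RGS4 expression induced by doxycycline in cells with stable M3 receptor; B-score is computed from the integrated fluorescence ratio over baseline after carbachol; higher B-score means a larger calcium signal and so more RGS4 inhibition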
MrgX1 ag: human MrgX1 receptor agonism, primary screen. 310,000 tested, 0.44% active. B-score at 10 µM. Q96LB2. MrgX1-HEK293 cells, Fluo-4 calcium fluorescence, agonist mode; hits give high values. AID 588627;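 active = calcium response B-score plate-corrected fluorescence ratio at least 3 library SD, with starting fluorescence B-score inside 5 SD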
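Assay system: MrgX1-expressing HEK293 cells / Amount: fifteen thousand cells per well / Doses: test compound in the initial addition of three / Timing: cells plated overnight, dye loaded 0.5 h 37 °C, 0.5 h room temperature / Technique: kinetic calcium dye fluorescence, Fluo-4 NW / Control set: positive and negative controls per plate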
* = called active by the depositor; i = inactive; . = not tested or not shown.

SMILES	MrgX1 PAM	RGS4 act	MrgX1 antag	RGS4 inh	MrgX1 ag
NC(=O)CC(NC(=O)c1cccc(Br)c1)c1ccc(NC2CCCCCCC2)c([N+](=O)[O-])c1 (stereo not given)	i	i	i	i	i
O=C(c1ccc(Cl)nc1)c1cccs1	i	i	i	i	i
Cc1nc2ccccc2c2oc(C(=O)N3CC(C)CC(C)C3)cc12 (stereo not given)	i	i	i	i	i
CC1N(C)c2cccc3cccc(c23)N1C	i	i	i	i	32.6*
O=C(Nc1ccc2c(c1)OCO2)c1cc(-c2cccnc2)nc2ccccc12	i	i	i	i	i
CCc1nc(Nc2ccc3c(c2)OCCO3)c2oc3ccccc3c2n1	i	-7.3*	i	i	i
O=C(O)c1ccc(C(=O)Nc2cccc3ccccc23)c(C(=O)O)c1	i	i	i	i	i
O=C1CSC(c2ccccc2)N1c1ccc([N+](=O)[O-])cc1 (stereo not given)	i	-6.97*	i	i	i
CCOCCOC(=O)C(C)Oc1ccc(Oc2ncc(Cl)cc2Cl)cc1 (stereo not given)	i	i	i	i	i
Cc1ccc(NC(=O)c2nn(C34CC5CC(CC(C5)C3)C4)cc2[N+](=O)[O-])cc1	i	i	-5.03*	i	i
NC(=S)N=Nc1ccc(NN=C(N)N)cc1	i	i	i	i	31.1*
O=C(Cc1cccs1)Nc1nnc(SCc2ccc(C(F)(F)F)cc2)s1	i	i	-9.08*	i	i
Cc1ccc(C(=O)N/C(=C\c2ccccc2F)c2nc(=S)[nH][nH]2)cc1	i	i	i	i	i
Cc1sc(NC(=O)C2CSC3(C)CCC(=O)N23)nc1-c1ccccc1 (stereo not given)	i	i	i	i	i
CCCn1c(O)c(N=Nc2ccc3ccccc3n2)c2ccccc21	i	i	-4.79*	i	i
C=CCN(C(=O)CNC(=O)c1cccs1)C(C(=O)NC(C)(C)C)c1ccccc1 (stereo not given)	i	i	i	i	i
CCOc1ccccc1NC(=S)NC(=O)CCCOc1ccc(Cl)cc1Cl	i	-7.3*	i	i	i
O=C(COc1ccc(Cl)cc1)NCCCNC(=O)c1ccccn1	i	i	i	i	i
Cc1cccc(N(C(=O)c2snc(C(N)=O)c2N)C(C(=O)NCC2CCCO2)c2cccs2)c1 (stereo not given)	i	i	-4.73*	i	i
COc1ccc(C(=O)C/C(=C\C(=O)c2ccc(C)cc2)c2ccccc2)cc1	i	-7.12*	-5.56*	i	i
Cc1ccc(C2NC(c3ccc(C)cc3)C(C)C(=NO)C2C)cc1 (stereo not given)	11.6*	i	i	i	i
CCCCCCCc1n[nH]c(=S)n1Cc1ccccc1	i	i	i	i	i
C#CCOCCOCCOCCNc1nc(N2CCN(C(=O)CCCCCCCCCCNC(=O)[C@H](CCCN=C(N)N)n3cc(C[C@@H](C)CC)nn3)CC2)nc(N2CCN(C(=O)CCCCCCCCCCNC(=O)[C@@H]([C@H](C)CC)n3cc(CCCCCN)nn3)CC2)n1	i	.	i	.	51.1*
c1ccc(CNc2ncnc3sc4c(c23)CCC4)nc1	i	i	i	i	i
CC(C)(C)CC(=O)Nc1cc2c3c(c1)CCN3C(=O)CC2	i	i	i	i	i
CN1CC2([N+](=O)[O-])CC=C(OCCO)C([N+](=O)[O-])(C1)C2 (stereo not given)	i	i	i	i	i
Cc1cc(/C=C2/C(=N)N3C(=NC2=O)SN=C3S(C)(=O)=O)c(C)n1-c1ccccc1F	11.2*	i	i	i	i
O=C(Cn1nc(C(=O)O)c2ccccc2c1=O)Nc1ccccc1C(F)(F)F	i	i	i	i	i
Cc1ccc2cc(C#N)c(NCc3ccco3)nc2c1	i	i	i	i	i
CCOC(=O)c1ccc(N2Cc3ccccc3C2=N)cc1	i	-7.34*	i	i	i
